An excerpt weighted towards active compounds, which were near 3.7% of everything screened.
NPY Y1 blocker = NPY-Y1 receptor antagonists, primary screen, cell-based; HEK293-CNG Y1 cells, membrane potential fluorescence; NPY at EC95, then isoproterenol; inhibition, % at 3.6 µM; 200,000 compounds, 1% hits; AID 1040, 2008;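 active = inhibition above the campaign mean inhibition of all tested compounds plus 3 SD, cut at about 20% in these data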;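 note: 0% = DMSO wells given NPY plus isoproterenol and 100% = isoproterenol alone without NPY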
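Assay system: HEK293 Y1/CNG channel cell line; Doses: single compound dose of 3.6 µM, 0.4% DMSO; Timing: dye 3 h, compound 60 min room temperature, stimulation 45 min; Technique: Membrane-potential fluorescent dye readout; Measure: % inhibition of NPY effect.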
NPY1 pot ag = NPY-Y1 receptor potentiators or agonists, primary screen, cell-based | Neuropeptide Y receptor type 1 (Homo sapiens), P25929 | NPY-Y1 expressing cells, potentiator/agonist activation | activation, % at 3.6 µM | 220,000 compounds, 0.37% hits | AID 1304, 2008; in the data active = activation above about 33%, passing the limit was not always enough;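 note: cells stimulated with NPY at EC10 then isoproterenol at EC100; 0% = low agonist plus stimulus and 100% = saturating agonist plus stimulus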
NPY-Y2 PAM-ag = NPY-Y2 potentiators or agonists, primary screen, cell-based; cells expressing NPY-Y2, potentiator/agonist read-out; activation, % at 3.6 µM; 220,000 compounds, 0.45% hits; in the data active = activation above about 27%;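 note: cells stimulated with NPY near EC25 plus isoproterenol at EC100; 0% = vehicle plus submaximal agonist and 100% = vehicle plus saturating agonist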
Furin inhibitor = human furin inhibitors, primary screen, biochemical, fluorescence intensity; 220,000 compounds, 0.061% hits; inhibition, % at 20 µM or 30 µM; P09958; purified furin, fluorogenic substrate cleavage; AID 463115, 2010; in the data active = inhibition above about 25%
NPY-Y2 antag = NPY-Y2 receptor antagonists, primary screen, cell-based; Neuropeptide Y receptor type 2 (Homo sapiens), P49146; NPY-Y2 expressing cells, antagonist mode; inhibition, % at 2.7 µM; 140,000 compounds, 0.99% hits; in the data active = inhibition above about 17%;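 note: 0% = vehicle with agonist challenge and 100% = reference antagonist with challenge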
Cl transport mod = KCC2 cotransporter modulators, thallium flux, primary screen, cell-based, HEK293 KCC2, FluoZin-2 fluorescence, MLSMR; B-score of Tl+ flux slope (higher = more flux/activation; lower = inhibition) at 10 µM; KCC2 cells, thallium flux FluoZin-2 fluorescence; Solute carrier family 12 member 5 (Homo sapiens), Q9H2X9; 190,000 compounds, 2.2% hits;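 active = thallium flux slope and its plate-corrected score both differing from the plate sample mean at a set confidence after two filtering rounds, in either direction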;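 note: slope of fluorescence scaled to starting intensity during 10 to 20 s after thallium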
KCC2 secondary = KCC2 modulators in sodium-free buffer, confirmation, cell-based, HEK293 KCC2, thallium flux, secondary assay. shares compounds with Cl transport mod. FluoZin2 fluorescence; active compounds read high. normalised thallium flux (F/F0 slope) at 10 µM. 3,700 compounds, 15% hits;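 active = thallium flux slope above the same plate's solvent-only control mean plus 3 SD; inconclusive = the two replicate wells disagree; inactive = no significant difference from solvent-only control wells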
KCC2 bumet counter = thallium flux persisting under bumetanide in KCC2 cells, confirmation, counter-screen for KCC2 modulator project, cell-based, HEK293 KCC2, FluoZin2, secondary assay 3. 3,700 compounds, 49% hits. AID 1714, 2009. HEK293-KCC2 + bumetanide/ouabain; active compounds read high. shares compounds with Cl transport mod. normalized thallium flux at 10 µM;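 active = thallium entry rate above the same plate's blocked-transporter control wells by more than 3 SD; inconclusive = the two repeat wells disagree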;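 note: raw slope of fluorescence over initial fluorescence between 10 and 20 s after thallium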
KCC2 secondary2 = KCC2 modulators without ouabain present, confirmation, cell-based, HEK293 KCC2, thallium flux, FluoZin2, secondary assay 2 | shares compounds with Cl transport mod | AID 1715, 2009 | 3,700 compounds, 23% hits | normalized thallium flux at 10 µM | thallium flux FluoZin2 fluorescence; actives lie on both sides; F/F0 rise rate, 10–20 s post-thallium;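 active = thallium flux slope more than 3 SD above or below the plate's solvent-only control mean, mostly below; inconclusive = the two repeat wells disagreed; inactive = no significant shift from solvent-only controls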;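 note: raw slope with 0.1% DMSO as baseline and bumetanide as block control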
HEK counter1 = thallium flux modulation in parental HEK cells, confirmation, counter-screen for KCC2 modulator project, cell-based, counterscreen 1 | shares compounds with Cl transport mod | HEK293 parental cells, thallium flux FluoZin2, ouabain; baseline-ratio fluorescence slope, 10–20 s after thallium | thallium flux rate (normalised fluorescence) at 10 µM | 3,700 compounds, 46% hits | AID 1716, 2009;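 active = thallium flux rate significantly above the same plate's solvent-only control wells, beyond their mean plus 3 SD; inconclusive = the two replicate wells gave conflicting results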
KCC2 ouabain = KCC2 inhibitors and activators, ouabain retest, confirmation, HEK-KCC2 cells; raw Tl+ flux slope (below DMSO = inhibition, above = activation) at 10 µM; HEK293-KCC2, thallium flux FluoZin2 fluorescence; bidirectional: low = inhibitor, high = activator; shares compounds with Cl transport mod; 3,700 compounds, 48% hits;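 active = thallium flux slope beyond 3 SD from same-plate DMSO control mean in most replicates, usually higher, sometimes lower; inconclusive = repeat tests gave conflicting results; inactive = no significant difference from controls in most replicates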;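 note: slope of initial-normalized fluorescence between seconds 10 and 20 after thallium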
HEK counter2 = native HEK Tl+ uptake effects, second counter-screen – HEK cells, counterscreen 2, counter-screen for KCC2 modulator project, confirmation | 3,700 compounds, 33% hits | thallium flux slope at 10 µM | HEK293 parental, thallium flux FluoZin-2 fluorescence slope | AID 1718, 2009 | shares compounds with Cl transport mod;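 active = thallium flux slope above the same plate's solvent-control mean plus 3 SD in both duplicate wells; inconclusive = duplicate wells that disagreed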;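 note: run without ouabain in cells lacking the KCC2 cotransporter; slope of fluorescence scaled to its starting value between 10 and 20 s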
Active calls of the source: *; u = inconclusive; x = not tested or not shown.

SMILES | NPY Y1 blocker | NPY1 pot ag | NPY-Y2 PAM-ag | Furin inhibitor | NPY-Y2 antag | Cl transport mod | KCC2 secondary | KCC2 bumet counter | KCC2 secondary2 | HEK counter1 | KCC2 ouabain | HEK counter2
O=C(CCNS(=O)(=O)c1ccc(Cl)cc1)NCc1cccs1 | 3 | -1 | -13 | -5 | x | 0.43 | x | x | x | x | x | x
Cc1ccc2nc(-c3ccccc3)c(CN3CCOCC3)n2c1 | 2 | 2 | 5 | -37 | x | 4.3* | 0.0097 | 0.006 | 0.035 | 0.0039 | 0.021 | 0.012
Cc1cc(NC(=O)CSc2ncnc3sc(C)c(C)c23)no1 | 5 | -7 | -15 | -25 | x | 1.1 | x | x | x | x | x | x
CCNC(=O)n1nccc1C(C)Oc1cccc(C(F)(F)F)c1 (stereo unspecified) | 5 | 0 | -1 | -1 | 3 | -2.1 | x | x | x | x | x | x
Cc1cc(-c2nc3cccnc3s2)ccc1NS(=O)(=O)c1ccc2c(c1)OCCO2 | 7 | 5 | 3 | -44 | 10 | -3.9* | 0.009 | 0.0056 | 0.034 | 0.0077 | 0.02 | 0.011
O=C(c1cccc(C(F)(F)F)c1)C1CCCN(C(=O)CCCN2CCCC2=O)C1 (stereo unspecified) | 9 | 8 | -7 | -20 | x | x | x | x | x | x | x | x
CCOC(=O)CC/C(C)=N\N=C1\SC(CC(=O)O)C(=O)N1c1ccccc1 (stereo unspecified) | x | -4 | -10 | -20 | x | x | x | x | x | x | x | x
CS(=O)(=O)N1N=C(c2ccco2)CC1c1ccc(Cl)cc1Cl (stereo unspecified) | 0 | 7 | 7 | -22 | x | -0.37 | x | x | x | x | x | x
COc1ccc(C2c3sc(=O)[nH]c3SC3C(=O)N(c4ccccc4)C(=O)C32)cc1 (stereo unspecified) | -3 | 2 | 1 | -27 | 1 | -5.9* | 0.0055 | 0.0087* | 0.022* | 0.0097* | 0.011* | 0.011
O=C(Nc1nc2c(F)cc(F)cc2s1)c1ccccn1 | 3 | 14 | 15 | -22 | x | 23* | 0.02* | 0.11* | 0.031 | 0.039* | 0.076* | 0.015*
O=C(Nc1ccccc1N1CCCCC1)c1ncoc1-c1ccc(F)cc1 | 5 | -15 | -13 | -12 | 2 | 2.1* | 0.0086 | 0.0055 | 0.03 | 0.008 | 0.018 | 0.011
O=C(Cn1nc(C(F)(F)F)c2c1CCC2)N1CCN(c2ccccc2)CC1 | 2 | 16 | 21 | -17 | -1 | x | 0.0073 | 0.0059 | 0.031 | 0.0076 | 0.016* | 0.011
CCOC(=O)c1ccc(NC(=S)Nc2ccccc2)cc1 | -5 | 3 | -10 | -3 | 1 | -1.6 | x | x | x | x | x | x
NC(=O)c1cc([N+](=O)[O-])ccc1NCCN1C(=O)c2ccccc2C1=O | 1 | -7 | -10 | -11 | x | 1.4 | x | x | x | x | x | x
Cc1ccc(OCC(=O)Nc2ccccc2[N+](=O)[O-])c(Br)c1 | 5 | 6 | -1 | -20 | x | 0.61 | x | x | x | x | x | x
O=c1oc2ccccc2c(Nc2ccc3ccccc3c2)c1[N+](=O)[O-] | 3 | -5 | 15 | -15 | 0 | -3.8* | 0.0091 | 0.0072 | 0.031 | 0.0042 | 0.015* | 0.011
CCOc1ccc(C(Nc2cccnc2)c2cc(Cl)c3cccnc3c2O)cc1 (stereo unspecified) | 9 | -5 | -6 | -7 | x | 5* | 0.0089 | 0.014* | 0.034 | 0.018* | u | 0.01
O=C(N/N=C/c1ccc([N+](=O)[O-])s1)c1ccccc1 | 0 | -3 | -8 | -19 | x | 6.4* | 0.011 | 0.017* | 0.035 | u | 0.028* | u
Cc1ccc(C(=O)Nc2ncc(Cc3ccc(F)cc3)s2)o1 | 2 | 8 | -4 | -29 | 0 | -4.8* | 0.0075 | 0.007 | 0.031 | u | 0.018 | u
CCC(C)(C)NC(=O)Cc1ccc(Cl)cc1 | -1 | 10 | 1 | -23 | x | -0.16 | x | x | x | x | x | x
Cc1c(Cl)c([N+](=O)[O-])nn1CCCC(=O)N1CCN(c2ccccc2)CC1 | -1 | -1 | -3 | -19 | -1 | -2.7* | 0.01 | u | 0.035 | 0.0081 | 0.021 | u
CCOc1ccc(C2C(=O)N(C3CCCCC3)CC(=O)N2CC2CCCO2)cc1OC (stereo unspecified) | -3 | 8 | 2 | -17 | 5 | x | 0.017 | 0.0048 | 0.028 | 0.0072 | 0.016 | 0.011
CC(=O)Cc1nnn(-c2cc(C)on2)n1 | x | 0 | -6 | -8 | x | 0.22 | x | x | x | x | x | x
CC1=CCC2COC(c3ccc[n+](Cc4ccccc4)c3)C1C2 (stereo unspecified) | 6 | 2 | 6 | -20 | 5 | -0.45 | x | x | x | x | x | x
CCC(Sc1nc(C)cc(=O)[nH]1)C(=O)Nc1nc(-c2ccccc2)cs1 (stereo unspecified) | 7 | 5 | -10 | -12 | 2 | -5.3* | 0.0046 | 0.0055 | 0.021* | 0.006* | 0.012* | 0.0097
CCOC(=O)NC(=O)CSc1cc(C)c2cc(C)cc(C)c2n1 | 13 | -19 | -16 | -22 | x | -0.98 | x | x | x | x | x | x
CN1CCN(C(=S)NC(=O)c2ccc(C(C)(C)C)cc2)CC1 | 0 | -26 | -6 | -11 | 4 | 11* | 0.0056 | 0.018* | 0.03 | 0.016* | u | 0.015*
